Calls of active or inactive are those of the source. Unless noted, the calls are words filed in the database; no cut-off is given here.
Columns and labels:
U-937 [1] = test: Induction of granulocytic differentiation in human U937 cells assessed as CD11c expression at 1 uM after 30 hrs; type: functional; details: 5 uM, in the assay text read “at 5 uM” for “at 1 uM”
Summary of the method: (§1)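 U937 cells treated for 30 h, then stained with PE-conjugated CD11c (PE mouse IgG1 as control) for 30 min at 4 °C in the dark and resuspended in PBS with PI (0.25 µg/mL). Read-out is percent CD11c-positive/PI-negative cells, with dead PI-positive cells excluded. Coloured compounds limited the top dose to 5 µM or lower.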

RmtA = RmtA (Emericella nidulans, UniProt Q5VLE3); test: Inhibition of Aspergillus nidulans RmtA
Summary of the method: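 Enzyme was GST-RmtA fusion expressed in E. coli BL21 and glutathione-affinity purified (500 ng), preincubated with compound for 15 min at room temperature. Then 20 µg chicken erythrocyte core histones and 0.55 µCi [3H]AdoMet were added, 30 min at 30 °C. Stopped with 25% TCA, filtered, counted by liquid scintillation.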

[2] = molecular target: Protein arginine N-methyltransferase 1 (Homo sapiens) (UniProt Q99873); test: Inhibition of human recombinant PRMT1 assessed as histone H4 methylation at 50 uM
[3] = molecular target: Protein arginine N-methyltransferase 1 (Homo sapiens) (UniProt Q99873); test: Inhibition of human recombinant PRMT1 assessed as nuclear ribonucleoprotein Npl3p methylation at 100 uM
Summary of the method: (§2)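 Recombinant enzymes (0.2 µg) with substrate (0.5 µg: Npl3p for PRMT1, PABP1 for CARM1, histone H3 for SET7), 0.5 µM [3H]AdoMet and 100 µM compound in PBS pH 7.4 with 3.3% v/v DMSO, 90 min at 30 °C. Products separated by 10% SDS-PAGE, transferred to PVDF, detected by fluorography on film overnight.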

[4] = molecular target: T1, Histone-arginine methyltransferase CARM1 (Homo sapiens) (UniProt Q86X55); test: Inhibition of human recombinant CARM1 assessed as poly(A) binding protein 1 methylation at 100 uM; summary of the method: as §2
T1 sequence (whole entry): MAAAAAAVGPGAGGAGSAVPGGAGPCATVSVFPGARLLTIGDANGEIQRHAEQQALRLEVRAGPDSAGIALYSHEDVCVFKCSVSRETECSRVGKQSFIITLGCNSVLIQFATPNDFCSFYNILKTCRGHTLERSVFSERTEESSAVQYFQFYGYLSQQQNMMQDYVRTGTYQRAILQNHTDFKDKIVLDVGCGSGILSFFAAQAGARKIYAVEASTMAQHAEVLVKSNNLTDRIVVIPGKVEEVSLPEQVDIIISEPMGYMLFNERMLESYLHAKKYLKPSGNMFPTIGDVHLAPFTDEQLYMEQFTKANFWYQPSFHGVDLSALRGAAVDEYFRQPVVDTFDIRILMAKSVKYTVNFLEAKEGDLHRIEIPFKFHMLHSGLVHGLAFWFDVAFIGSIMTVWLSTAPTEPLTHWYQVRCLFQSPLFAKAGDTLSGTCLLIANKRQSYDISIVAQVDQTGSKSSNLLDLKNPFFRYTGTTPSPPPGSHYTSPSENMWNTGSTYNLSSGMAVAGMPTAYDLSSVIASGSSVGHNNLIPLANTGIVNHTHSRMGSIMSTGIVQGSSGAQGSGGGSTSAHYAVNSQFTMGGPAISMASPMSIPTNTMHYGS

[5] = molecular target: T2, Histone-lysine N-methyltransferase SETD7 (Homo sapiens) (UniProt Q8WTS6); test: Inhibition of human recombinant SET7 assessed as histone H3 protein methylation at 100 uM; summary of the method: as §2
T2 sequence (whole entry): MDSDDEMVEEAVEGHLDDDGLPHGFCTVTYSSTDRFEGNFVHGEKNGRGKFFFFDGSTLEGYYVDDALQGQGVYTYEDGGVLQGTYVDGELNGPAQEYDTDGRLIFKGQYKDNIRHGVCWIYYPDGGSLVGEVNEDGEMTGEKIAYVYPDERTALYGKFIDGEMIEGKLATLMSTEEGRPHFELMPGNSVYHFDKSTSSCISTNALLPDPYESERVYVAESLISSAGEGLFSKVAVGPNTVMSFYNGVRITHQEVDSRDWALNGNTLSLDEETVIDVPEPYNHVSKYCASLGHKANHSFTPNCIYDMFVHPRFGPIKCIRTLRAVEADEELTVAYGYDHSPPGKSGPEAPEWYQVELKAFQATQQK

U-937 [6] = test: Inhibition of histone H4R3 methylation in human U937 cells at 50 uM after 24 hrs; type: functional, cell-based
Summary of the method: (§3)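 U937 cells treated at 50 µM for 24 h. Histones extracted with Triton buffer, then 0.2 M HCl overnight at 4 °C. 3–10 µg run on 15% SDS-PAGE and immunoblotted with anti-monomethyl-H3K4, monomethyl-H4R3 or dimethyl-H3R17 (1:500, overnight 4 °C), ECL detection. Loading controls: total H4 (H3K4), Ponceau Red (Arg marks).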

U-937 [7] = test: Inhibition of histone H3R17 methylation in human U937 cells at 50 uM after 24 hrs; type: functional, cell-based; summary of the method: as §3
U-937 [8] = test: Inhibition of human p300/CBP in U937 cells at 50 uM assessed as histone H3 acetylation; type: cell-based
Summary of the method: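 Source was U937 nuclear extract (10 µg per assay) as p300/CBP HAT, with histone H3 substrate and compound at 50 µM or DMSO control for 90 min. Acetyl-H3 detected by indirect ELISA, quantified against acetylated H3 peptide standard curves, […].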

[9] = molecular target: T3, NAD-dependent protein deacetylase sirtuin-1 (Homo sapiens) (UniProt Q96EB6); test: Inhibition of human SIRT1 at 25 uM
T3 sequence (whole entry): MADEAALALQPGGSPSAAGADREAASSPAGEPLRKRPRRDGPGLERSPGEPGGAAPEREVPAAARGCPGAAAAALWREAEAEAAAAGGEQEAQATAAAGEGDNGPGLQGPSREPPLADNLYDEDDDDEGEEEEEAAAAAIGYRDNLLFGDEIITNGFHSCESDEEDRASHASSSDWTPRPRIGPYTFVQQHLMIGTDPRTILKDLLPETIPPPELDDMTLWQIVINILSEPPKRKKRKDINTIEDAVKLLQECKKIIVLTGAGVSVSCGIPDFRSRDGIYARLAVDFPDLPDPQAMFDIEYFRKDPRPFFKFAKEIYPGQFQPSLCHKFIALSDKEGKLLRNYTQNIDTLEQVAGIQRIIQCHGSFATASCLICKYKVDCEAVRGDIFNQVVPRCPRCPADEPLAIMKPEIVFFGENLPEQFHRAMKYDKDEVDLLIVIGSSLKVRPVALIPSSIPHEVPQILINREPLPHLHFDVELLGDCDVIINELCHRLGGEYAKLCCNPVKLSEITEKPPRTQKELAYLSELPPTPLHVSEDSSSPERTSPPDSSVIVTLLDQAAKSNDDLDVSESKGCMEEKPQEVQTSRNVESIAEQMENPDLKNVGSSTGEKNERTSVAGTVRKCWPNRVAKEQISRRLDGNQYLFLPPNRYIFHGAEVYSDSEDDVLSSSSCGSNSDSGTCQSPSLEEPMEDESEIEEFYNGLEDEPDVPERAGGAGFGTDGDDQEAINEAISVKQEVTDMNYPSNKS
Summary of the method: (§4)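 Fluorescent two-stage assay. SIRT1 (1 U/well) or SIRT2 (5 U/well) with Fluor de Lys-SIRT1/2 substrate, NAD+ and compound at 25 µM, 37 °C for 2 h. Developer II containing nicotinamide then stopped the reaction and generated signal, read at ex 360/em 460 nm.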

[10] = molecular target: T4, NAD-dependent protein deacetylase sirtuin-2 (Homo sapiens) (UniProt Q8IXJ6); test: Inhibition of human SIRT2 at 25 uM; summary of the method: as §4
T4 sequence (whole entry): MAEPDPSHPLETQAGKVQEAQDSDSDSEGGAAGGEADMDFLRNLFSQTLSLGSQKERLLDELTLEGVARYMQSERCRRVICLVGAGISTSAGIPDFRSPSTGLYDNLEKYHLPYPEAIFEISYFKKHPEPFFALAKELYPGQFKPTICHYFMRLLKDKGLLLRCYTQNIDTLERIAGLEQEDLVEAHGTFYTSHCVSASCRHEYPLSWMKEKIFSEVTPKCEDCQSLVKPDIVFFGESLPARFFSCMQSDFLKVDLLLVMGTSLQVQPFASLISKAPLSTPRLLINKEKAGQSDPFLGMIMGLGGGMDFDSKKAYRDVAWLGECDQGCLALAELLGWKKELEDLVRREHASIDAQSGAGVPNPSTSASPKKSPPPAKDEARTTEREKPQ

U-937 [11] = test: Inhibition of histone H3K4 methylation in human U937 cells at 50 uM after 24 hrs; type: functional, cell-based; summary of the method: as §3
U-937 [12] = test: Induction of apoptosis in human U937 cells at 25 uM after 30 hrs; type: functional
Summary of the method: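 Apoptosis read as caspase 3 activation by FACS, in U937 cells (RPMI, 10% fetal calf serum, 200000 cells/mL) exposed to 25 µM for 30 h.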

U-937 [13] = test: Induction of granulocytic differentiation in human U937 cells assessed as CD11c expression at 5 uM after 30 hrs; type: functional; summary of the method: as §1

Sequence of Protein arginine N-methyltransferase 1 (Homo sapiens) (Q99873 whole entry, looked up): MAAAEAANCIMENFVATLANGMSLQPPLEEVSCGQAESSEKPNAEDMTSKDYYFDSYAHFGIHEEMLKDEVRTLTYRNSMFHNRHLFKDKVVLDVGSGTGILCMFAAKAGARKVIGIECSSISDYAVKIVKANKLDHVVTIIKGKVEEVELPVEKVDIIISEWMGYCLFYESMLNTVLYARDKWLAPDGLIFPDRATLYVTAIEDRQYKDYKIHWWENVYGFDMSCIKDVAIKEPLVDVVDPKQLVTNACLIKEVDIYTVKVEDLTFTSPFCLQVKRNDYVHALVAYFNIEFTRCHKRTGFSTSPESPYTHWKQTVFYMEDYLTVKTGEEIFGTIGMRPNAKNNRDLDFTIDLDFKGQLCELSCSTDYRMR
Sequence of RmtA (Q5VLE3 whole entry, the tested form may be a part): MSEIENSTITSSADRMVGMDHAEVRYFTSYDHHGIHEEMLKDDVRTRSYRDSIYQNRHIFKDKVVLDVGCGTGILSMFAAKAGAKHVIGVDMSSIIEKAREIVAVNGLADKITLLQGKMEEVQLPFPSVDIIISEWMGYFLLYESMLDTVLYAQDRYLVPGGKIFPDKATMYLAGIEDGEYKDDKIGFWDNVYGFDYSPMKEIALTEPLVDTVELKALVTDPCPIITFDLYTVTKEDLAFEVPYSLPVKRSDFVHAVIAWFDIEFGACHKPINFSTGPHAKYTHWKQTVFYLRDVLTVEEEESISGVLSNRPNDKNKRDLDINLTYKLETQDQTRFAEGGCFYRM

SMILES | IC50 (RmtA) | inhibition [2] | Activity [3] | Activity [4] | Activity [5] | inhibition [9] | inhibition [10] | Activity [2] | Activity [9] | Activity [10] | Activity (U-937 [1]) | Activity (U-937 [6]) | Activity (U-937 [7]) | inhibition (U-937 [8]) | Activity (U-937 [11]) | Activity (U-937 [12]) | Activity (U-937 [13]) | Activity (U-937 [8])
O=C1/C(=C/c2ccc(O)c(Br)c2)Cc2ccccc2/C1=C\c1ccc(O)c(Br)c1 | 92 µM | – | inactive | Active | inactive | – | – | – | – | – | – | Active | Active | – | Active | – | – | –
O=C(/C=C/c1c(O)cc(Br)cc1Br)/C=C/c1c(O)cc(Br)cc1Br | 238 µM | – | Active | – | inactive | – | – | – | – | – | – | Active | Active | – | Active | – | – | –
CC(NC(=O)c1ccccc1/N=C/c1c(O)ccc2ccccc12)c1ccccc1 (stereo unspecified) [SIRTINOL] | – | – | – | – | – | – | – | – | – | – | – | – | – | – | – | 7.5% | 7.5% | –
O=C1/C(=C/c2ccc(O)c(Br)c2)COC/C1=C\c1ccc(O)c(Br)c1 | 132 µM | – | inactive | Active | inactive | – | – | – | – | – | – | Active | Active | – | Active | – | – | –
O=C(/C=C/c1ccc(O)c(Br)c1)/C=C/c1ccc(O)c(Br)c1 | 162 µM | – | Active | Active | – | – | – | inactive | inactive | inactive | – | inactive | inactive | – | inactive | – | – | inactive
O=C1/C(=C/c2ccc(O)c(Br)c2)CCC/C1=C\c1ccc(O)c(Br)c1 | 90 µM | – | inactive | Active | inactive | – | – | – | – | – | – | Active | Active | – | Active | – | – | –
O=C(/C=C/c1ccc(O)c(Br)c1)c1ccc(C(=O)/C=C/c2ccc(O)c(Br)c2)cc1 | 47 µM | – | inactive | Active | inactive | – | – | – | – | – | – | Active | Active | – | – | – | – | –
O=C(/C=C/c1ccc(O)c(Br)c1)c1cccc(C(=O)/C=C/c2ccc(O)c(Br)c2)c1 | 59 µM | – | inactive | Active | inactive | – | – | – | – | – | – | Active | Active | – | Active | – | – | –
O=C(/C=C/c1cc(Br)c(O)c(Br)c1)c1cc(Br)c(O)c(Br)c1 | 29 µM | 61% | inactive | inactive | – | 35% | 37% | – | – | – | – | Active | Active | 16% | Active | – | – | –
O=C(/C=C/c1c(Br)cc(O)cc1Br)/C=C/c1c(Br)cc(O)cc1Br | 215 µM | – | Active | – | inactive | – | – | – | – | – | – | Active | Active | – | Active | – | – | –

The next lines start with results.

IC50 (RmtA) | inhibition [2] | Activity [3] | Activity [4] | Activity [5] | inhibition [9] | inhibition [10] | Activity [2] | Activity [9] | Activity [10] | SMILES | Activity (U-937 [1]) | Activity (U-937 [6]) | Activity (U-937 [7]) | inhibition (U-937 [8]) | Activity (U-937 [11]) | Activity (U-937 [12]) | Activity (U-937 [13]) | Activity (U-937 [8])
61.4 µM | 86% | Active | Active | Active | 2% | 0% | – | – | – | O=C(Nc1cccc(NC(=O)c2cc(Br)c(O)c(Br)c2)c1)c1cc(Br)c(O)c(Br)c1 | inactive | Active | Active | 83% | – | – | – | –
122 µM | – | Active | Active | Active | – | – | – | – | – | O=C(Nc1ccc(NC(=O)c2cc(Br)c(O)c(Br)c2)cc1)c1cc(Br)c(O)c(Br)c1 | – | Active | Active | – | – | – | – | –
109 µM | – | inactive | Active | inactive | – | – | – | – | – | O=C(/C=C/c1ccc(O)c(Br)c1)CC(=O)/C=C/c1ccc(O)c(Br)c1 | – | Active | Active | – | – | – | – | –
40 µM | 36% | inactive | inactive | – | 35% | 38% | – | – | – | O=C(/C=C/c1ccc(O)c(Br)c1)c1cc(Br)c(O)c(Br)c1 | – | Active | Active | 0% | Active | – | – | –
